From ChEMBL document CHEMBL5712090, “Therapeutic targeting of p300/CBP HAT domain for the treatment of NUT midline carcinoma” (Oncogene, 2020)
Activity calls are given as the source filed them. The rule behind the calls is not given here.

Columns and labels:
HCC2429 [1] = assay: Antiproliferative activity against human HCC2429 cells for 72 hrs incubation measured by Celltiter Glo Cell Viability assay; assay type: functional, cell-based; conditions: HCC2429, 72 h
In short: (§1)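 Cells exposed to inhibitor over 10 nM–25 µM for 72 h; viability read by CellTiter Glo luminescence. IC50 taken from dose-response curve fit. Mean ± SD of three technical replicates.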

[2] = Antiproliferative activity against human 00-143 cells for 72 hrs incubation measured by Celltiter Glo Cell Viability assay; assay type: functional, cell-based; conditions: 00-143, 72 h; in short: as §1
Ty-82 = assay: Antiproliferative activity against human Ty-82 cells for 72 hrs incubation measured by Celltiter Glo Cell Viability assay; assay type: functional, cell-based; conditions: TY82, 72 h; in short: as §1
HCC2429 [3] = assay: Inhibition of p300/CBP in human HCC2429 cells assessed as H3K27ac protein acetylation at 1 microM for 3 days by immunofluorescence analysis; assay type: cell-based; conditions: time 3.0 day
In short: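 HCC2429 cells treated 3 days with 1 µM or DMSO. H3K27ac, BRD4-NUT and wild-type BRD4 imaged by immunofluorescence.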

HCC2429 [4] = assay: Inhibition of p300/CBP in human HCC2429 cells assessed as H3K27ac protein acetylation at MYC promoter and TP63 enhancer region with 1 microM for 3 days by ChIP analysis; assay type: cell-based; conditions: time 3.0 day
In short: (§2)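 HCC2429 cells held 3 days at 1 µM or DMSO. Chromatin precipitated with H3K27ac, NUT or normal rabbit IgG antibodies. MYC promoter and TP63 enhancer quantified by qPCR as fold enrichment over IgG. Mean ± SEM, four independent experiments.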

HCC2429 [5] = assay: Inhibition of p300/CBP in human HCC2429 cells assessed as BRD4-NUT level at MYC promoter and TP63 enhancer region with 1 microM for 3 days by ChIP analysis; assay type: cell-based; conditions: time 3.0 day; in short: as §2
HCC2429 [6] = assay: Downregulation of MYC mRNA level in human HCC2429 cells for 48 hrs treatment by qRT-PCR analysis; assay type: functional, cell-based
In short: (§3)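 HCC2429 cells treated at indicated concentrations for 48 h. MYC, CCAT1 and TP63 mRNA measured by quantitative RT-PCR.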

HCC2429 [7] = assay: Downregulation of CCAT1 mRNA level in human HCC2429 cells for 48 hrs treatment by qRT-PCR analysis; assay type: functional, cell-based; in short: as §3
HCC2429 [8] = assay: Downregulation of TP63 mRNA level in human HCC2429 cells for 48 hrs treatment by qRT-PCR analysis; assay type: functional, cell-based; in short: as §3
HCC2429 [9] = assay: Downregulation of MYC protein level in human HCC2429 cells for 48 hrs treatment by qRT-PCR analysis; assay type: functional, cell-based; conditions: in the assay text read “immunoblot analysis” for “qRT-PCR analysis”
In short: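 HCC2429 cells treated at indicated concentrations for 48 h. MYC and H3K27ac protein assessed by immunoblot.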

HCC2429 [10] = assay: Induction of squamous differentiation in human HCC2429 cells assessed as accumulation of pan-keratin in cytoplasm at 0.5 microM for 5 days by immunofluorescence staining method; assay type: functional, cell-based; conditions: time 5.0 day
In short: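 HCC2429 cells exposed 5 days to 0.5 µM. Cytokeratin detected by immunofluorescence.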

HCC2429 [11] = assay: Induction of squamous differentiation in human HCC2429 cells assessed as flattening of cells at 0.5 microM for 5 days by immunofluorescence staining method; assay type: functional, cell-based; conditions: time 5.0 day
HCC2429 [12] = assay: Induction of cell cycle arrest in human HCC2429 cells assessed as G1 cell cycle arrest at 0.5 microM incubated for 24 hrs by flow cytometry analysis; assay type: functional, cell-based
In short: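 HCC2429 cells exposed to 0.5 or 1 µM for 24, 48 and 72 h, then analysed by flow cytometry. Mean ± SEM, three independent experiments.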

HCC2429 [13] = assay: Induction of apoptosis in human HCC2429 cells assessed as cleaved caspase-3 expression at 0.5 microM incubated for 48 hrs by immunoblot analysis; assay type: functional, cell-based
In short: (§4)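 HCC2429 cells given 0.5 or 1 µM for 24, 48 and 72 h. Cleaved caspase-3 detected by immunoblot.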

HCC2429 [14] = assay: Induction of apoptosis in human HCC2429 cells assessed as cleaved caspase-3 expression at 0.5 microM incubated for 72 hrs by immunoblot analysis; assay type: functional, cell-based; in short: as §4
HCC2429 [15] = assay: Induction of apoptosis in human HCC2429 cells assessed as cleaved caspase-3 expression at 250 nM incubated for 72 hrs in presence of JQ1 by immunoblot analysis; assay type: functional, cell-based
In short: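 HCC2429 cells treated 72 h with 250 nM alone, 50 nM JQ1 alone, or both combined. Cleaved caspase-3 detected by immunoblot.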

HCC2429 [16] = assay: Inhibition of colony formation in human HCC2429 cells assessed as inhibition in colony formation at 250 nM incubated for 72 hrs in presence of JQ1 by crystal violet staining based assay; assay type: functional, cell-based
In short: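 HCC2429 cells incubated 72 h with 250 nM, 50 nM JQ1, or both. Colony formation then scored.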

HCC2429 [17] = assay: Induction of cell differentiation in human HCC2429 cells assessed as c-fos mRNA level at 250 nM for 5 days in presence of JQ1 by qRT-PCR analysis; assay type: functional, cell-based; conditions: time 5.0 day
In short: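 HCC2429 cells given 250 nM, 50 nM JQ1, or the combination for 5 days. KRT10, KRT14, TGM1 and c-fos mRNA by qRT-PCR. Mean ± SEM of three independent experiments.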

TC-797 = assay: Induction of squamous differentiation in human TC-797 cells assessed as change in cell phenotype at 0.5 microM for 5 days by immunofluorescence staining method; assay type: functional, cell-based; conditions: time 5.0 day
PER-403 = assay: Induction of squamous differentiation in human PER-403 cells assessed as change in cell phenotype at 0.5 microM for 5 days by immunofluorescence staining method; assay type: functional, cell-based; conditions: time 5.0 day
HCC2429 [18] = assay: Induction of cell differentiation in human HCC2429 cells assessed as increase in c-fos mRNA level at 0.5 microM for 5 days by qRT-PCR analysis
HCC2429 [19] = assay: Induction of cell differentiation in human HCC2429 cells assessed as increase in involucrin-protein level at 0.5 microM for 5 days by immunoblot analysis

- IC50 (HCC2429 [1]): 750 nM
SMILES: CNC(=O)Nc1ccc2c(c1)CC[C@@]21OC(=O)N(CC(=O)N(Cc2ccc(F)cc2)[C@@H](C)C(F)(F)F)C1=O [A-485]
- IC50 [2]: 980 nM
- IC50 (Ty-82): 210 nM
- inhibition (HCC2429 [3]): Active
- inhibition (HCC2429 [4]): Active
- inhibition (HCC2429 [5]): Active
- Activity (HCC2429 [6]): Active
- Activity (HCC2429 [7]): Active
- Activity (HCC2429 [8]): Active
- Activity (HCC2429 [9]): Active
- Activity (HCC2429 [10]): Active
- Activity (HCC2429 [11]): Active
- Activity (HCC2429 [12]): Active
- Activity (HCC2429 [13]): Active
- Activity (HCC2429 [14]): Active
- Activity (HCC2429 [15]): Active
- inhibition (HCC2429 [16]): Active
- Activity (HCC2429 [17]): Active
- Activity (TC-797): Active
- Activity (PER-403): Active
- Activity (HCC2429 [18]): Active
- Activity (HCC2429 [19]): Active
